Data: ChEMBL document CHEMBL3745614, “Potent and selective N-(4-sulfamoylphenyl)thiourea-based GPR55 agonists” (Eur J Med Chem, 2016)

Legend:
[1] = target: T1, G-protein coupled receptor 55 (Homo sapiens, UniProt Q9Y2T6); test: Agonist activity at human GPR55 expressed in CHOK1 cells at 10 uM by pathHunter beta-arrestin assay relative to LPI; type: cell-based; details: CHO-K1
Summary of the method: (§1)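 PathHunter eXpress GPR55 CHO-K1 β-arrestin kit run per the kit protocol, compounds screened at 10 μM. Luminescence read and expressed as percentage of the signal from bovine liver LPI at 1 μM. Mean with range of two experiments, each done in duplicate.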

[2] = target: T1, G-protein coupled receptor 55; test: Agonist activity at human GPR55 expressed in HEK293 cells assessed as calcium signalling by fura 2-based digital epifluorescence microscopy; type: functional, cell-based
Summary of the method: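 HEK293 cells stably expressing GPR55, grown on poly-L-lysine coated glass coverslips and serum-starved overnight. Compounds applied by bath perfusion in HEPES-buffered saline at 30-32 °C. Single-cell fura 2 ratiometric imaging (350/380 nm) every 5 s. Peak responses pooled from 24 cells (12 random cells from each of two experiments) per concentration; EC50 with 95% CI from concentration-response curves. ARA-LPI used as reference agonist.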

[3] = target: Cannabinoid receptor 1 (Homo sapiens) (UniProt P21554); test: Agonist activity at CBR1 (unknown origin) assessed as [35S]GTPgammaS binding at 10 uM by […] assay relative to control; type: functional
[4] = target: Cannabinoid receptor 2 (Homo sapiens) (UniProt P34972); test: Antagonist activity at human CBR2 assessed as [35S]GTPgammaS binding at 10 uM by […] assay relative to control; type: functional; set-up: scale not given: the % may be the effect or the level left
[5] = target: Cannabinoid receptor 2 (Homo sapiens) (UniProt P34972); test: Agonist activity at CBR2 (unknown origin) assessed as [35S]GTPgammaS binding at 10 uM by […] assay relative to control; type: functional
[6] = target: T2, Fatty-acid amide hydrolase 1 (Homo sapiens) (UniProt O00519); test: Inhibition of human FAAH expressed in African green monkey COS-7 cell membranes using [3H]-AEA as substrate assessed as residual activity at 10 uM preincubated for 10 mins followed by substrate addition measured after 10 mins by liquid scintillation counting analysis relative to control
T2 sequence (whole entry): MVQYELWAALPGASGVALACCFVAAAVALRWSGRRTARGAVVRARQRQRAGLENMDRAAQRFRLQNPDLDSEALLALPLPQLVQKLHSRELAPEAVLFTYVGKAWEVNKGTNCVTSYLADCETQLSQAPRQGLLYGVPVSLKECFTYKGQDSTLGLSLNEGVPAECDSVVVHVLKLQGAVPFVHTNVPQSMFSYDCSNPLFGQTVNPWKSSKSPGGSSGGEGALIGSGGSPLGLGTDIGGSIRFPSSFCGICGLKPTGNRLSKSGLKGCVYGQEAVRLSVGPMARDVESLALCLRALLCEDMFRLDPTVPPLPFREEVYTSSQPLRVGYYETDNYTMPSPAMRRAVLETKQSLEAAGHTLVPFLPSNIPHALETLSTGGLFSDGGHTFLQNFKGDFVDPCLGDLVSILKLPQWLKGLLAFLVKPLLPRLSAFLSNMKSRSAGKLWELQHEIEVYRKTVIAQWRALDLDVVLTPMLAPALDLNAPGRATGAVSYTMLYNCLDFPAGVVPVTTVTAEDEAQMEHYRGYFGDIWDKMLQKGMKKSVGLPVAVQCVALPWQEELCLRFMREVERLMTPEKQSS
Summary of the method: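 Membranes of COS-7 cells overexpressing hFAAH, 1 μg protein per incubation. Substrate 20 μM AEA including 10 nM [3H]AEA (60 Ci/mmol). Compounds tested at 10 μM.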

[7] = target: T3, Monoglyceride lipase (Homo sapiens) (UniProt Q99685); test: Inhibition of human MGL expressed in […] cells using 2AG as substrate assessed as residual activity at 10 uM preincubated for 10 mins followed by substrate addition measured after 10 mins by HPLC analysis; type: cell-based
T3 sequence (whole entry): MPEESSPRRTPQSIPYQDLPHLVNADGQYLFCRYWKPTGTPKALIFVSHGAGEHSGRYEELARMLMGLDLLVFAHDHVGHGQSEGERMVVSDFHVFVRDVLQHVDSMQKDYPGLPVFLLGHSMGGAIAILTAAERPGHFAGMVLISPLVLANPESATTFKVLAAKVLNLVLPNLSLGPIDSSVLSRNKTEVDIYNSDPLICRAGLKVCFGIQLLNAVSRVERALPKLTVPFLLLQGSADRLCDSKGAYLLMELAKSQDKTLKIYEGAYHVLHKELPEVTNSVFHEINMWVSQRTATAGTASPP
Summary of the method: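 Lysates of HEK cells overexpressing hMGL, 2.5 μg protein per incubation, substrate at 50 μM. Compounds tested at 10 μM.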

[8] = target: T4, Lysophosphatidylserine lipase ABHD12 (Homo sapiens) (UniProt Q8N2K0); test: Inhibition of human ABHD12 expressed in […] cells using 2-AG as substrate assessed as glycerol liberation at 1 uM preincubated for 30 mins followed by 2-AG addition measured for 90 mins by fluorescent glycerol assay relative to control; type: cell-based; set-up: scale not given: the % may be the effect or the level left
T4 sequence (whole entry): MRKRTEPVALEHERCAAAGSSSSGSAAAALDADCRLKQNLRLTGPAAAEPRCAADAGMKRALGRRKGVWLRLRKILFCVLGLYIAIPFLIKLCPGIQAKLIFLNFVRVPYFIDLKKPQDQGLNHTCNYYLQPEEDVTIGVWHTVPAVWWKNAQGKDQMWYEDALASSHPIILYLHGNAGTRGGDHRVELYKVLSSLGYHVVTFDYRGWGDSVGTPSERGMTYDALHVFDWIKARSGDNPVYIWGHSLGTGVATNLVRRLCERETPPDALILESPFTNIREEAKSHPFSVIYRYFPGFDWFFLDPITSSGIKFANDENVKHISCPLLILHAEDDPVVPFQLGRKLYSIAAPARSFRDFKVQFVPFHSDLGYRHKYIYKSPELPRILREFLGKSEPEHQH
Summary of the method: (§2)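 Lysates of HEK293 cells transiently overexpressing hABHD6 or hABHD12, 0.3 μg protein/well. Pretreated 30 min with DMSO or compound, then 2-AG added (12.5 μM final). Glycerol release coupled enzymatically to H2O2-dependent resorufin formation; fluorescence (ex 530/em 590 nm) followed kinetically for 90 min.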

[9] = target: T5, Monoacylglycerol lipase ABHD6 (Homo sapiens) (UniProt Q9BV23); test: Inhibition of human ABHD6 expressed in […] cells using 2-AG as substrate assessed as glycerol liberation at 1 uM preincubated for 30 mins followed by 2-AG addition measured for 90 mins by fluorescent glycerol assay relative to control; type: cell-based; set-up: scale not given: the % may be the effect or the level left; summary of the method: as §2
T5 sequence (whole entry): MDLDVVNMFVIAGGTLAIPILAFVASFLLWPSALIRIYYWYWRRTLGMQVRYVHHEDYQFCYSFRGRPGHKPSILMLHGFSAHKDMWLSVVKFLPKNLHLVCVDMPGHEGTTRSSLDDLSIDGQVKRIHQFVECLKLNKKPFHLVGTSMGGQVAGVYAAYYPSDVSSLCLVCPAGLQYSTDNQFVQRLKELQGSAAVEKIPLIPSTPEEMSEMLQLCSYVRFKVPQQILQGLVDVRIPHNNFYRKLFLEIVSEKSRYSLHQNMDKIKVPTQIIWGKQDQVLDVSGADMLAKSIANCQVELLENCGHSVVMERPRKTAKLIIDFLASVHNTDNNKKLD

[10] = target: T1, G-protein coupled receptor 55; test: Agonist activity at human GPR55 expressed in CHOK1 cells at 10 uM by pathHunter beta-arrestin assay relative to control; type: cell-based; details: CHO-K1; summary of the method: as §1
[11] = target: Cannabinoid receptor 1 (Homo sapiens) (UniProt P21554); test: Antagonist activity at human CBR1 assessed as [35S]GTPgammaS binding at 10 uM by radiometric assay relative to control; set-up: scale not given: the % may be the effect or the level left
[12] = target: T4, Lysophosphatidylserine lipase ABHD12 (Homo sapiens); test: Inhibition of human ABHD12 expressed in […] cells using 2-AG as substrate assessed as glycerol liberation at 10 uM preincubated for 30 mins followed by 2-AG addition measured for 90 mins by fluorescent glycerol assay relative to control; type: cell-based; set-up: scale not given: the % may be the effect or the level left; summary of the method: as §2
[13] = target: T5, Monoacylglycerol lipase ABHD6 (Homo sapiens); test: Inhibition of human ABHD6 expressed in […] cells using 2-AG as substrate assessed as glycerol liberation at 10 uM preincubated for 30 mins followed by 2-AG addition measured for 90 mins by fluorescent glycerol assay relative to control; type: cell-based; set-up: scale not given: the % may be the effect or the level left; summary of the method: as §2

Cannabinoid receptor 2 (Homo sapiens), sequence (P34972 whole entry): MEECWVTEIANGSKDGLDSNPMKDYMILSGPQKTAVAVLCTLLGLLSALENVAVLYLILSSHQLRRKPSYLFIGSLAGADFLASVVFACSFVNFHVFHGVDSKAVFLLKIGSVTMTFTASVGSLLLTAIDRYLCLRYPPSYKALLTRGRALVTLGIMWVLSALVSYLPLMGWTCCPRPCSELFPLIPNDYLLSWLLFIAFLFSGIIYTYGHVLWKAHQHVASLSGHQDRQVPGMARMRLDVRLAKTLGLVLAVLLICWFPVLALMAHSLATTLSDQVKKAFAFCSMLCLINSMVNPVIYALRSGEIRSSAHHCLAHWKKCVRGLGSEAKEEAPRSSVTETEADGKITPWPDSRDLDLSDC
T1 sequence (Q9Y2T6 whole entry): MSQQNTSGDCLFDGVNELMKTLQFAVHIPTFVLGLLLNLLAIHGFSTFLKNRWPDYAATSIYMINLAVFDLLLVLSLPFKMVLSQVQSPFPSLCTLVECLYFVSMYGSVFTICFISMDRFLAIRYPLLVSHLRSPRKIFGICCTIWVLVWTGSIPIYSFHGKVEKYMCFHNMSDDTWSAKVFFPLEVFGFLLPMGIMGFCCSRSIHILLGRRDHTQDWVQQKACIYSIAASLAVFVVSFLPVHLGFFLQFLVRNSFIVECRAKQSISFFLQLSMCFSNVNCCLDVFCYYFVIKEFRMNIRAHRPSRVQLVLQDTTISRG
Cannabinoid receptor 1 (Homo sapiens), sequence (P21554 whole entry): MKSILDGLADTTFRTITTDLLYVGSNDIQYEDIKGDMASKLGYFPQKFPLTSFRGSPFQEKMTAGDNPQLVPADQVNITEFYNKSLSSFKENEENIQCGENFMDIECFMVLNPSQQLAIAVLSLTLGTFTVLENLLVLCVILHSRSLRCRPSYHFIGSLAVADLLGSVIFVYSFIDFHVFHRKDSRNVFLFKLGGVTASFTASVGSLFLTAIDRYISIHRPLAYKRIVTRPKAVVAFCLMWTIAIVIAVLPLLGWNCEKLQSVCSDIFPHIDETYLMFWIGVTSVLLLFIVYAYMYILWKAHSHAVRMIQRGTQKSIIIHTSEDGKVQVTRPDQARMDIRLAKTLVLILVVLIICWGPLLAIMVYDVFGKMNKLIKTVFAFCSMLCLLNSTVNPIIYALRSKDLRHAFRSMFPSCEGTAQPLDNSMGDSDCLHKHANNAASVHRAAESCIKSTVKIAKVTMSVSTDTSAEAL

Row | Compound | Activity [1] [%] | EC50 [2] [nM] | Activity [3] [%] | Activity [4] [%] | Activity [5] [%] | Activity [6] [%] | Activity [7] [%] | Activity [8] [%] | Activity [9] [%] | Activity [10] [%] | Activity [11] [%] | Activity [12] [%] | Activity [13] [%]
1 | C=CCNS(=O)(=O)c1ccc(NC(=S)NC(=O)c2ccc(-c3ccccc3)cc2)cc1 | 194 | 19.4 | 127 | 81 | 87 | 78 | 96 | 100 | 99 | 285 | 94 | – | –
2 | Cc1ccc(CNS(=O)(=O)c2ccc(NC(=S)NC(=O)c3ccc(-c4ccccc4)cc3)cc2)cc1 | 148 | 12.4 | 105 | 103 | 118 | 94 | 100 | 103 | 100 | 220 | 102 | – | –
3 | O=C(NCc1ccccc1)c1ccc(NC(=S)NC(=O)c2ccc(-c3ccccc3)cc2)cc1 | 67 | > 10000 | 116 | 88 | 111 | 83 | 103 | 100 | 96 | 100 | 91 | – | –
4 | COc1ccc(CNS(=O)(=O)c2ccc(NC(=S)NC(=O)c3ccc(-c4ccccc4)cc3)cc2)cc1 | 157 | 7.7 | 101 | 101 | 103 | 94 | 105 | 100 | 101 | 230 | 99 | – | –
5 | O=C(NC(=S)Nc1ccc(S(=O)(=O)NCc2ccco2)cc1)c1ccc(-c2ccccc2)cc1 | 168 | 2 | 100 | 99 | 97 | 91 | 93 | 101 | 91 | 246 | 91 | – | –
6 | CCCNS(=O)(=O)c1ccc(NC(=S)NC(=O)c2ccc(-c3ccccc3)cc2)cc1 | 172 | 176 | 128 | 85 | 85 | 96 | 103 | – | 103 | 252 | 91 | 77 | 67
7 | CN1CCN(S(=O)(=O)c2ccc(NC(=S)NC(=O)c3ccc(-c4ccccc4)cc3)cc2)CC1 | 148 | 218 | 101 | 95 | 101 | 101 | 97 | – | – | 218 | 91 | 81 | 76
